Results taken from ChEMBL document CHEMBL2034894, “The structures of three metabolites of the algal hepatotoxin okadaic acid produced by oxidation with human cytochrome P450” (Bioorg Med Chem, 2012).
pIC50: −log10 of the molar value. Calls of active or inactive are those of the source. No cut-off for these calls is given here. Numbered stars: 1 amine (or outer) side, 2 acyl side, 3 side chain; on linkers, the order of the positions; unused ones are H or OH. Bridge positions count the residues as written; N and C are the ends. Square brackets hold non-standard residues; d marks the D form. Peptide text beside a SMILES is read from it. Adda = CO[C@@H](Cc1ccccc1)[C@@H](C)/C=C(C)/C=C/[C@H](N[*:1])[C@H](C)C(=O)[*:2]; dAsp(3S-Me) = C[C@H](C(=O)[*:3])[C@@H](N[*:1])C(=O)[*:2]; d(γGlu) = O=C(O)[C@@H](CCC(=O)[*:2])N[*:1]; NMeDha = C=C(NC)C(=O)O

Experiments:
[1] = Inhibition of protein phosphatase 1
[2] = Inhibition of PP2A using p-NPP as substrate pretreated for 1 hr by spectrophotometry
[3] = Reversible inhibition of PP2A using p-NPP as substrate assessed as recovery of enzyme activity at 100 uM pretreated for […] followed by 4 hrs dialysis by spectrophotometry relative to control; set-up: scale not given: the % may be the effect or the level left
How it was run: (§1)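 PP2A (0.07 U) was mixed 1:1 by volume with inhibitor solutions in 5% MeOH/H2O (20–100 µM before mixing) at 37 °C; controls got 5% MeOH/H2O alone. Buffer: 50 mM Tris, 2 mM MnCl2, 1.1 mM EDTA, 1.3 mM DTT, 0.125 mg/mL BSA. Samples were dialysed against buffer for 4 h at 5–7 °C, then given p-NPP (7.8 mM final) for 2 h at 37 °C; A405 read against control.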

[4] = Irreversible inhibition of PP2A using p-NPP as substrate assessed as recovery of enzyme activity pretreated for 1 hr followed by 4 hrs dialysis by spectrophotometry; how it was run: as §1
[5] = Reversible inhibition of PP2A using p-NPP as substrate assessed as recovery of enzyme activity at 80 uM […] followed by 4 hrs dialysis by spectrophotometry relative to control; set-up: scale not given: the % may be the effect or the level left

SMILES | inhibition [1] | inhibition [2] | Activity [3] | pIC50 [2] | inhibition [4] | Activity [5]
C=C1[C@@H](O)[C@@H]2O[C@]3(CC[C@H](/C=C/[C@@H](C)[C@@H]4CC(C)=C[C@@]5(O[C@H](C[C@@](C)(O)C(=O)O)CC[C@H]5O)O4)O3)CC[C@H]2O[C@@H]1[C@@H](O)C[C@H](C)[C@H]1O[C@@]2(CCCCO2)CC[C@H]1C | Active | Active |  |  |  | 
C=C1[C@@H](O)[C@@H]2O[C@]3(CC[C@H](/C=C/[C@@H](C)[C@@H]4CC(CO)=C[C@@]5(O[C@H](C[C@@](C)(O)C(=O)O)CC[C@H]5O)O4)O3)CC[C@H]2O[C@@H]1[C@@H](O)C[C@H](C)[C@H]1O[C@@]2(CCCCO2)CC[C@H]1C | Active |  | 113% | 8.87 |  | 
C=C1C(=O)N[C@H](C)C(=O)N[C@@H](CC(C)C)C(=O)N[C@@H](C(=O)O)[C@H](C)C(=O)N[C@@H](CCCNC(=N)N)C(=O)N[C@@H](/C=C/C(C)=C/[C@H](C)[C@H](Cc2ccccc2)OC)[C@H](C)C(=O)N[C@@H](C(=O)O)CCC(=O)N1C (R[Adda][d(γGlu)][NMeDha][dA]L[dAsp(3S-Me)]-OH; lactam N-7) |  |  |  |  | Active | 
C=C1[C@@H](O)[C@@H]2O[C@]3(CC[C@H](/C=C/[C@@H](C)[C@@H]4CC(C=O)=C[C@@]5(O[C@H](C[C@@](C)(O)C(=O)O)CC[C@H]5O)O4)O3)CC[C@H]2O[C@@H]1[C@@H](O)C[C@H](C)[C@H]1O[C@@]2(CCCCO2)CC[C@H]1C | Active |  |  | 8.40 |  | 117%
C=C1[C@@H](O)[C@@H]2O[C@]3(CC[C@H](/C=C/[C@@H](C)[C@@H]4CC(C)=C[C@@]5(O[C@H](C[C@@](C)(O)C(=O)O)CC[C@H]5O)O4)O3)CC[C@H]2O[C@@H]1[C@@H](O)C[C@H](C)[C@H]1O[C@]2(CC[C@H]1C)CC(O)CCO2 (stereo partly specified) | Active |  |  | 9.03 |  | 
